Reference: ChEMBL document CHEMBL1155415, “Synthesis, characterization, and in vitro antimicrobial activities of 5-alkenyl/hydroxyalkenyl-2-phenylamine-1,3,4-oxadiazoles and thiadiazoles” (2010)
In brackets after ≈: the same amount, converted by molar mass.

Legend:
Assay type in all cases: functional
Candida albicans [1] = experiment: Antifungal activity against Candida albicans after 48 hrs by disk diffusion method
Outline: (§1)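 Agar well diffusion with compounds in DMSO. The dish was lawned with a saline spore suspension, excess decanted, and dried 1 h at 37 °C. Wells were punched. Read-out: inhibition zone in mm. Griseofulvin served as standard and DMSO as negative control.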

Aspergillus fumigatus [2] = experiment: Ratio of MFC to MIC for Aspergillus fumigatus
Outline: (§2)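 MFC: 0.1 ml from each MIC tube was spread on agar and colonies were counted after 48 h at 35 °C. MFC is the lowest concentration killing 99.9% of the inoculum. The MFC/MIC ratio was then calculated to classify activity as fungistatic or fungicidal.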

Talaromyces marneffei [3] = experiment: Ratio of MFC to MIC for Penicillium marneffei; outline: as §2
Pseudomonas aeruginosa [4] = experiment: Antibacterial activity against Pseudomonas aeruginosa ATCC 27853 after 24 hrs by disc diffusion method
Outline: (§3)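 Agar disc diffusion. A standard inoculum of […] c.f.u./ml (0.5 McFarland) was spread evenly on agar. 6 mm Whatman no. 1 paper discs, dry-heat sterilized (140 °C, 1 h), were soaked in test compound and placed on nutrient agar. Plates were inverted and incubated 24 h at 37 °C. Read-out: diameter of the inhibition zone.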

[5] = test system: Trichophyton mentagrophytes; experiment: Ratio of MFC to MIC for Trichophyton mentagrophytes; outline: as §2
Escherichia coli [6] = experiment: Antibacterial activity against Escherichia coli ATCC 25922 after 18 to 24 hrs
Pseudomonas aeruginosa [7] = experiment: Antibacterial activity against Pseudomonas aeruginosa ATCC 27853 after 18 to 24 hrs
Streptococcus pyogenes [8] = experiment: Antibacterial activity against Streptococcus pyogenes after 24 hrs by two fold dilution technique
Outline: (§4)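 Broth dilution MIC. Nutrient broth held log two-fold serial dilutions of compound and was inoculated with about 5 × 10⁵ c.f.u./ml of actively dividing bacteria. Incubation was 24 h at 37 °C, with growth checked visually and spectrophotometrically. MIC is the lowest concentration arresting growth.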

Escherichia coli [9] = experiment: Antibacterial activity against Escherichia coli ATCC 25922 after 24 hrs by disc diffusion method; outline: as §3
Staphylococcus aureus [10] = experiment: Antibacterial activity against Staphylococcus aureus ATCC 25923 after 24 hrs by disc diffusion method; outline: as §3
Klebsiella pneumoniae [11] = experiment: Antibacterial activity against Klebsiella pneumoniae after 18 to 24 hrs
Aspergillus fumigatus [12] = experiment: Antifungal activity against Aspergillus fumigatus after 48 hrs by disk diffusion method; outline: as §1
Streptococcus pyogenes [13] = experiment: Antibacterial activity against Streptococcus pyogenes after 18 to 24 hrs
Klebsiella pneumoniae [14] = experiment: Antibacterial activity against Klebsiella pneumoniae after 24 hrs by disc diffusion method; outline: as §3
Talaromyces marneffei [15] = experiment: Antifungal activity against Penicillium marneffei after 48 hrs by two fold dilution technique
Outline: (§5)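 Broth MIC. Broth with log two-fold serial dilutions of compound was inoculated with about 1.6 × 10⁴–6 × 10⁴ c.f.u./ml of fungus and incubated 48 h at 35 °C. MIC is the lowest concentration arresting fungal growth.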

Staphylococcus aureus [16] = experiment: Antibacterial activity against Staphylococcus aureus ATCC 25923 after 24 hrs by two fold dilution technique; conditions: ATCC 25923, 24 h; outline: as §4
[17] = test system: Trichophyton mentagrophytes; experiment: Antifungal activity against Trichophyton mentagrophytes after 48 hrs by two fold dilution technique; outline: as §5
Streptococcus pyogenes [18] = experiment: Antibacterial activity against Streptococcus pyogenes after 24 hrs by disc diffusion method; outline: as §3
Candida albicans [19] = experiment: Ratio of MFC to MIC for Candida albicans; outline: as §2
Aspergillus fumigatus [20] = experiment: Antifungal activity against Aspergillus fumigatus after 48 hrs by two fold dilution technique; outline: as §5
Candida albicans [21] = experiment: Antifungal activity against Candida albicans after 48 hrs by two fold dilution technique; outline: as §5
[22] = test system: Trichophyton mentagrophytes; experiment: Antifungal activity against Trichophyton mentagrophytes after 48 hrs by disk diffusion method; outline: as §1
Pseudomonas aeruginosa [23] = experiment: Antibacterial activity against Pseudomonas aeruginosa ATCC 27853 after 24 hrs by two fold dilution technique; conditions: ATCC 27853, 24 h; outline: as §4
Staphylococcus aureus [24] = experiment: Antibacterial activity against Staphylococcus aureus ATCC 25923 after 18 to 24 hrs
Escherichia coli [25] = experiment: Antibacterial activity against Escherichia coli ATCC 25922 after 24 hrs by two fold dilution technique; conditions: ATCC 25922, 24 h; outline: as §4
Klebsiella pneumoniae [26] = experiment: Antibacterial activity against Klebsiella pneumoniae after 24 hrs by two fold dilution technique; outline: as §4
Talaromyces marneffei [27] = experiment: Antifungal activity against Penicillium marneffei after 48 hrs by disk diffusion method; outline: as §1

Row | Structure (SMILES) | diameter of the inhibition zone (DIZ) (Candida albicans [1]) [mm] | Ratio (Aspergillus fumigatus [2]) | Ratio (Talaromyces marneffei [3]) | diameter of the inhibition zone (DIZ) (Pseudomonas aeruginosa [4]) [mm] | Ratio [5] | MBC (Escherichia coli [6]) [µg/mL] | MBC (Pseudomonas aeruginosa [7]) [µg/mL] | MIC (Streptococcus pyogenes [8]) [µg/mL] | diameter of the inhibition zone (DIZ) (Aspergillus fumigatus [12]) [mm] | MFC (Talaromyces marneffei [15]) [µg/mL] | MIC (Talaromyces marneffei [15]) [µg/mL] | MFC [17] [µg/mL] | MIC [17] [µg/mL] | Ratio (Candida albicans [19]) | MFC (Aspergillus fumigatus [20]) [µg/mL] | MIC (Aspergillus fumigatus [20]) [µg/mL] | MFC (Candida albicans [21]) [µg/mL] | MIC (Candida albicans [21]) [µg/mL] | diameter of the inhibition zone (DIZ) [22] [mm] | diameter of the inhibition zone (DIZ) (Talaromyces marneffei [27]) [mm] | other results
1 | CCCCC/C=C\CC[C@H](O)CCCCCCCc1nnc(Nc2ccccc2)o1 | 23.2 | 2 | 4 | 19.4 | 2 | 25 (≈ 60.4 µM) | 50 (≈ 121 µM) | 6.25 (≈ 15.1 µM) | 21.6 | 100 (≈ 242 µM) | 25 (≈ 60.4 µM) | 50 (≈ 121 µM) | 25 (≈ 60.4 µM) | 2 | 50 (≈ 121 µM) | 25 (≈ 60.4 µM) | 25 (≈ 60.4 µM) | 12.5 (≈ 30.2 µM) | 18.7 | 16.3 | diameter of the inhibition zone (DIZ) (Escherichia coli [9]): 21.6 mm; diameter of the inhibition zone (DIZ) (Staphylococcus aureus [10]): 21.1 mm; MBC (Klebsiella pneumoniae [11]): 25 µg/mL (≈ 60.4 µM); MBC (Streptococcus pyogenes [13]): 25 µg/mL (≈ 60.4 µM); diameter of the inhibition zone (DIZ) (Klebsiella pneumoniae [14]): 20.2 mm; MIC (Staphylococcus aureus [16]): 12.5 µg/mL (≈ 30.2 µM); diameter of the inhibition zone (DIZ) (Streptococcus pyogenes [18]): 20.1 mm; MIC (Pseudomonas aeruginosa [23]): 6.25 µg/mL (≈ 15.1 µM); MBC (Staphylococcus aureus [24]): 12.5 µg/mL (≈ 30.2 µM); MIC (Escherichia coli [25]): 6.25 µg/mL (≈ 15.1 µM); MIC (Klebsiella pneumoniae [26]): 6.25 µg/mL (≈ 15.1 µM)
2 | C=CCCCCCCCCc1nnc(Nc2ccccc2)o1 | 24.2 | 4 | 2 | 17.3 | 4 | 50 (≈ 167 µM) | 50 (≈ 167 µM) | 12.5 (≈ 41.7 µM) | 20.8 | 25 (≈ 83.5 µM) | 12.5 (≈ 41.7 µM) | 50 (≈ 167 µM) | 12.5 (≈ 41.7 µM) | 2 | 100 (≈ 334 µM) | 25 (≈ 83.5 µM) | 50 (≈ 167 µM) | 25 (≈ 83.5 µM) | 16.9 | 15.2 | diameter of the inhibition zone (DIZ) (Escherichia coli [9]): 19.8 mm; diameter of the inhibition zone (DIZ) (Staphylococcus aureus [10]): 17.7 mm; MBC (Klebsiella pneumoniae [11]): 25 µg/mL (≈ 83.5 µM); MBC (Streptococcus pyogenes [13]): 50 µg/mL (≈ 167 µM); diameter of the inhibition zone (DIZ) (Klebsiella pneumoniae [14]): 16.8 mm; MIC (Staphylococcus aureus [16]): 6.25 µg/mL (≈ 20.9 µM); diameter of the inhibition zone (DIZ) (Streptococcus pyogenes [18]): 18 mm; MIC (Pseudomonas aeruginosa [23]): 12.5 µg/mL (≈ 41.7 µM); MBC (Staphylococcus aureus [24]): 25 µg/mL (≈ 83.5 µM); MIC (Escherichia coli [25]): 12.5 µg/mL (≈ 41.7 µM); MIC (Klebsiella pneumoniae [26]): 12.5 µg/mL (≈ 41.7 µM)
3 | COC1=CC(=O)C[C@@H](C)[C@]12Oc1c(Cl)c(OC)cc(OC)c1C2=O [GRISEOFULVIN] | 30 | 2 | 2 | – | 2 | – | – | – | 27 | 12.5 (≈ 35.4 µM) | 6.25 (≈ 17.7 µM) | 12.5 (≈ 35.4 µM) | 6.25 (≈ 17.7 µM) | 2 | 12.5 (≈ 35.4 µM) | 6.25 (≈ 17.7 µM) | 12.5 (≈ 35.4 µM) | 6.25 (≈ 17.7 µM) | 24 | 20 | –
